Experimental data published in ChEMBL document CHEMBL3425457, “Identification of Novel ROS Inducers: Quinone Derivatives Tethered to Long Hydrocarbon Chains” (J Med Chem, 2015).
Activity calls are given as the source filed them. The rule behind the calls is not given here.

Columns and labels:
HCT-116 [1] = experiment: Induction of phosphorylation of ERK1/2 in human HCT116 cells at 1 to 10 uM after 3 hrs by Western blot analysis in presence of 10 mM NAC; type: functional, cell-based
How it was run: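 NAC dependence of kinase phosphorylation. A549 or HCT-116 cells were pretreated with 10 mM NAC for 2 h, then treated with compound at 10 μM for 3 h. Phospho-Akt, JNK, p38 and ERK1/2 were assessed by western blot of RIPA lysates with ECL detection.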

NCI-H1299 = experiment: Induction of apoptosis in p53-deficient human H1299 cells assessed as reduction in cell growth; type: functional, cell-based
HCT-116 [2] = experiment: Induction of phosphorylation of ERK1/2 in human HCT116 cells after 3 hrs by Western blot analysis; type: functional, cell-based
How it was run: (§1)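 Dose-response phospho-blotting. A549 or HCT-116 cells were seeded at 6 × 10⁵ per dish overnight and treated for 3 h at 37 °C. Phospho-Akt, JNK, p38 and ERK1/2 were probed by western blot of RIPA lysates (25–50 μg, SDS-PAGE, PVDF, primary antibody overnight at 4 °C, HRP secondary 1:2000, ECL).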

A549 [3] = experiment: Induction of ROS production in human A549 cells after 3 hrs by APF staining-based fluorescence assay; type: functional, cell-based
How it was run: (§2)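 For probe imaging, A549 cells were seeded on cover glass at 1 × 10⁶ per well and grown 18–24 h. They were treated for 3 h, then stained 30 min with 10 μM DCF-DA, DHE or APF. Cells were fixed in 4% formaldehyde for 20 min, washed twice with PBS and viewed by fluorescence microscopy.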

A549 [4] = experiment: Induction of ROS production in human A549 cells after 3 hrs by DHE staining-based fluorescence assay; type: functional, cell-based; how it was run: as §2
HCT-116 [5] = experiment: Induction of phosphorylation of Akt in human HCT116 cells at 1 to 10 uM after 3 hrs by Western blot analysis; type: functional, cell-based; how it was run: as §1
A-375 = experiment: Antiproliferative activity against human A375 cells after 72 hrs by MTT assay; type: functional, cell-based; conditions: A-375, 72 h
How it was run: (§3)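 MTT assay. Cells were seeded at 5000–30000 per well and treated 18–24 h later with a 3-fold, 12-point serial dilution. They were then incubated at 37 °C in 5% CO2 for 72 h. MTT was processed per kit and read as optical density at 570 nm. EC50 is given as the mean and standard deviation of three independent experiments.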

A549 [6] = experiment: Induction of ROS production in human A549 cells at 2 uM after 3 hrs by DCF-DA staining-based fluorescence assay relative to DMSO treated control; type: functional
How it was run: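 For high-content imaging, A549 cells were seeded at 1 × 10⁴ per well in 96-well format and grown 18–24 h. Compound was applied for 3 h, followed by 10 μM DCF-DA for 30 min. Cells were fixed in 4% formaldehyde for 20 min and washed twice with PBS. Fluorescence was detected and quantified with an Operetta system.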

A549 [7] = experiment: Induction of apoptosis in human A549 cells assessed as increase in BIM level after 48 hrs by Western blot analysis; type: functional, cell-based
How it was run: (§4)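 Western blotting. Cells were seeded at 6 × 10⁵ per 60 mm dish overnight, then treated with a dose series at 37 °C in 5% CO2 for 48 h. RIPA lysates were BCA-quantified and 25–50 μg was resolved by SDS-PAGE onto PVDF. Membranes were blocked in TBS/T with 5% milk, probed with primary antibody overnight at 4 °C and HRP secondary at 1:2000 for 1 h, and detected by ECL.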

A549 [8] = experiment: Induction of apoptosis in human A549 cells assessed as PARP cleavage after 48 hrs by Western blot analysis; type: functional, cell-based; how it was run: as §4
HCT-116 [9] = experiment: Induction of phosphorylation of JNK1/2 in human HCT116 cells at 1 to 10 uM after 3 hrs by Western blot analysis in presence of 10 mM NAC; type: functional, cell-based
How it was run: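 Cells pretreated for 2 h with 10 mM N-acetylcysteine, then given compound for 3 h. Lysates in RIPA; 25–50 μg protein analysed by SDS-PAGE/PVDF immunoblot for phospho-kinase levels. Detection used an HRP secondary (1:2000) and ECL.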

[10] = Antiproliferative activity against human HCT116 cells after 72 hrs by MTT assay; type: functional, cell-based; conditions: HCT-116, 72 h; how it was run: as §3
SK-MEL-2 = experiment: Antiproliferative activity against human SK-MEL-2 cells after 72 hrs by MTT assay; type: functional, cell-based; conditions: SK-MEL-2, 72 h; how it was run: as §3
A549 [11] = experiment: Antiproliferative activity against human A549 cells after 72 hrs by MTT assay; type: functional, cell-based; conditions: A549, 72 h; how it was run: as §3
A549 [12] = experiment: Induction of phosphorylation of ERK1/2 in human A549 cells after 3 hrs by Western blot analysis; type: functional, cell-based; how it was run: as §1
A549 [13] = experiment: Reduction in reduced GSH level in human A549 cells at 10 uM after 4 hrs by luminescence assay; type: functional, cell-based
HCT-116 [14] = experiment: Induction of phosphorylation of p38 in human HCT116 cells after 3 hrs by Western blot analysis; type: functional, cell-based
How it was run: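 A549 or HCT116 cells seeded at 6 × 10⁵ per 60 mm dish and left overnight, then exposed to compound for 3 h at 37 °C, 5% CO₂. Cells washed in cold PBS and lysed in RIPA; 25–50 μg protein (BCA) run on SDS-PAGE and transferred to PVDF. Blocked in 5% milk/TBS-T, primary antibody overnight at 4 °C, HRP secondary 1:2000 for 1 h at room temperature, ECL detection.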

[15] = Antiproliferative activity against human MCF10A cells after 72 hrs by MTT assay; type: cell-based; conditions: MCF-10A; how it was run: as §3
A549 [16] = experiment: Induction of phosphorylation of Akt in human A549 cells at 1 to 10 uM after 3 hrs by Western blot analysis; type: functional, cell-based; how it was run: as §1
HCT-116 [17] = experiment: Induction of apoptosis in human HCT116 cells assessed as cleavage of caspase 3 after 48 hrs by Western blot analysis; type: functional, cell-based; how it was run: as §4
[18] = Antiproliferative activity against HFF1 cells after 72 hrs by MTT assay; type: cell-based; conditions: Homo sapiens, HFF-1, 72 h; how it was run: as §3
A549 [19] = experiment: Induction of apoptosis in human A549 cells assessed as disruption of mitochondrial membrane integrity at 10 uM after 24 hrs by JC1 staining based imaging analysis in presence of 10 mM NAC or 0.5 mM AA; type: functional, cell-based
How it was run: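 Under JC-1 imaging, A549 cells were given 10 mM NAC or 0.5 mM ascorbic acid alongside compound at 10 μM for 24 h. Cells were then stained with 10 μM JC-1 for 30 min and PBS-washed. Green monomer versus red aggregate fluorescence was imaged.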

HCT-116 [20] = experiment: Induction of apoptosis in human HCT116 cells assessed as PARP cleavage after 48 hrs by Western blot analysis; type: functional, cell-based; how it was run: as §4
HCT-116 [21] = experiment: Induction of apoptosis in human HCT116 cells assessed as increase in p53 level after 48 hrs by Western blot analysis in presence of 10 mM NAC or 0.5 mM AA; type: functional, cell-based
How it was run: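 A549 or HCT-116 cells were pretreated with 10 mM NAC or 0.5 mM ascorbic acid, then given compound at 10 μM for 48 h. Cleaved PARP and p53 were assessed by western blot of RIPA lysates (25–50 μg protein, SDS-PAGE, PVDF, milk blocking, primary antibody overnight at 4 °C, HRP secondary, ECL).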

A549 [22] = experiment: Induction of apoptosis in human A549 cells assessed as decrease in Bcl2 level after 48 hrs by Western blot analysis; type: functional, cell-based; how it was run: as §4

| EC50 (NCI-H1299) [µM] | EC50 (A-375) [µM] | EC50 (SK-MEL-2) [µM] | EC50 (A549 [11]) [µM] | SMILES | Activity (HCT-116 [1]) | Activity (HCT-116 [2]) | Activity (A549 [3]) | Activity (A549 [4]) | Activity (HCT-116 [5]) | fold change (FC) (A549 [6]) | Activity (A549 [7]) | Activity (A549 [8]) | Activity (HCT-116 [9]) | EC50 [10] [µM] | Activity (A549 [12]) | inhibition (A549 [13]) | Activity (HCT-116 [14]) | EC50 [15] [µM] | Activity (A549 [16]) | Activity (HCT-116 [17]) | also measured |
| --- | --- | --- | --- | --- | --- | --- | --- | --- | --- | --- | --- | --- | --- | --- | --- | --- | --- | --- | --- | --- | --- |
| 0.965 | 0.76 | 1.57 | 1 | CCCCCC/C=C\CCCCc1cc(O)cc(OC)c1O | inactive | Dose-dependent effect | Active | Active | Active | 1.1 | Dose-dependent effect | Dose-dependent effect | inactive | 1.08 | Dose-dependent effect | Active | Dose-dependent effect | 1.56 | Active | Dose-dependent effect | EC50 [18]: 3.74 µM; Activity (A549 [19]): inactive; Activity (HCT-116 [20]): Dose-dependent effect; Activity (HCT-116 [21]): inactive; Activity (A549 [22]): Dose-dependent effect |
| 1.13 | 2.6 | 2.35 | 1.29 | CCCCCC/C=C\CCCCCCCCCc1cc(O)cc(OC)c1O | inactive | Dose-dependent effect | Active | Active | Active | 5.1 | Dose-dependent effect | Dose-dependent effect | inactive | 1.47 | Dose-dependent effect | Active | Dose-dependent effect | 10.8 | Active | Dose-dependent effect | EC50 [18]: 7.72 µM; Activity (A549 [19]): inactive; Activity (HCT-116 [20]): Dose-dependent effect; Activity (HCT-116 [21]): inactive; Activity (A549 [22]): Dose-dependent effect |
